Data set [1] deals with T1, Phosphodiesterase 6 (Bos taurus) (UniProt P23439+P16586+P11541+P22571+P04972+Q95142). As to the kind of experiment: Percentage inhibition of bovine Phosphodiesterase 6 at 2 uM (n=2-3). The class given is protein assay. In outline: (§1)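 Enzyme purified from bovine retinas; cyclic nucleotide phosphodiesterase activity measured by a two-step procedure. Values are either IC50 or percent inhibition at the single test concentration stated.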

Data set [2] deals with T2, cGMP-specific 3',5'-cyclic phosphodiesterase (Homo sapiens, UniProt O76074). The data set can be described thus: Inhibition of human Phosphodiesterase 5 (n=2-3).
The target in data set [3] is T1, Phosphodiesterase 6 (Bos taurus). The data set can be described thus: Percentage inhibition of bovine Phosphodiesterase 6 at 0.2 uM (n=2-3). The class given is protein assay. In outline: as §1
Data set [4] has as its target T2, cGMP-specific 3',5'-cyclic phosphodiesterase. As to the kind of experiment: Percentage inhibition of human Phosphodiesterase 5 at 0.2 uM (n=2-3). The gist of the method:
(§2)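 Phosphodiesterase 5 purified from human platelets; activity measured by a two-step cyclic nucleotide phosphodiesterase procedure. Percent inhibition recorded at the single stated concentration.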

Data set [5] shares this target. The data set can be described thus: Percentage inhibition of human Phosphodiesterase 5 at 2 uM (n=2-3). The gist of the method: as §2
Data set [6] concerns the target Phosphodiesterase 6. The data set can be described thus: Inhibition of bovine Phosphodiesterase 6 (n=2-3). The class given is protein assay, Bos taurus.
Data set [7] deals with T2, cGMP-specific 3',5'-cyclic phosphodiesterase. The data set can be described thus: Percentage inhibition of human Phosphodiesterase 5 at 20 uM (n=2-3). In outline:
as §2

Data set [8] is described as follows: Half-life was observed. The class given is ADME.

The results in this text go back to ChEMBL document CHEMBL1144391, “New pyrazolo[1',5':1,6]pyrimido[4,5-d]pyridazin-4(3H)-ones as potent and selective PDE5 inhibitors” (Bioorg Med Chem Lett, 2005).

As for `Cc1nn(Cc2ccccc2)c(=O)c2nc(C)n3nc(-c4ccccc4)cc3c12`, the inhibition in data set [1] amounted to 25%. The midpoint of inhibition in data set [2], the IC50, lay at 160 nM. `Cc1nn(Cc2cccc(OP(=O)(O)O)c2)c(=O)c2nc(C)n3nc(-c4ccccc4)cc3c12`: the inhibition in data set [3] came out at 28.6%. For the same compound, the IC50 in data set [2] worked out at 230 nM. Consider `Cc1nn(-c2ccccc2)c(=O)c2nc(C)n3nc(-c4ccccc4)cc3c12`, for which the inhibition is 3.7% in data set [3] and 11.9% in data set [4]. `COCc1nc2c(=O)n(Cc3ccccc3)nc(C)c2c2cc(-c3ccccc3)nn12`: the inhibition in data set [1] amounted to 53.3%. The compound further showed an IC50 in data set [2] of 100 nM. Turning to `CCC(CC)c1nc2c(=O)n(Cc3ccccc3)nc(C)c2c2cc(-c3ccccc3)nn12`, in data set [1], the inhibition stood at 37.4%. The compound further came in with an IC50 in data set [2] of 67 nM.

Regarding `Cc1ccccc1-c1nc2c(=O)n(Cc3ccccc3)nc(C)c2c2cc(-c3ccccc3)nn12`, the inhibition in data set [5] came to 55.1%. Take `Cc1nn(Cc2ccccc2)c(=O)c2nc(CCCCC(=O)O)n3nc(-c4ccccc4)cc3c12`: the results for the IC50 in data set [2] and in data set [6] were 90 nM and 63 nM, respectively. Turning to `Cc1nn(Cc2ccccc2)c(=O)c2nc(C)n3nc(-c4ccc5c(c4)OCO5)cc3c12`, in data set [6], the IC50 came to 78000 nM. With `CCOCc1nc2c(=O)n(Cc3ccccc3)nc(C)c2c2cc(-c3ccccc3)nn12`, the inhibition in data set [1] is 45%. Moreover, the IC50 in data set [2] was 350 nM. As for `Cc1nn(Cc2ccccc2)c(=O)c2nc(C)n3nc(-c4ccc([N+](=O)[O-])cc4)cc3c12`, the figures for the inhibition in data set [3] and in data set [7] were 14.4% and 65.5%, respectively. Consider `Cc1nn(Cc2ccccc2)c(=O)c2nc(C)n3nc(-c4ccc(N)cc4)cc3c12`, for which, in data set [1], the inhibition stood at 4.5%. This compound also came in with an IC50 in data set [2] of 920 nM. As to `CSCc1nc2c(=O)n(Cc3ccccc3)nc(C)c2c2cc(-c3ccccc3)nn12`, in data set [1], the inhibition turned out to be 38.1%. This compound gave a 50% inhibitory concentration (IC50) in data set [2] of 100 nM. For the compound `Cc1nn(Cc2ccccc2)c(=O)c2nc(-c3cccnc3)n3nc(-c4ccccc4)cc3c12`, the inhibition in data set [1] was 17.7%. Besides, 180 nM corresponded to half-maximal inhibition in data set [2] (IC50). Take `CCC(C)c1nc2c(=O)n(Cc3ccccc3)nc(C)c2c2cc(-c3ccccc3)nn12` (centres undefined): the inhibition in data set [1] amounted to 42.5%. This compound returned an IC50 in data set [2] of 34 nM.

`Cc1nn(Cc2ccccc2)c(=O)c2nc(C)n3nc(-c4ccccn4)cc3c12`: the IC50 was determined as 270 nM in data set [2] and 10000 nM in data set [6]. On the same counts, the results for `Cc1nn(Cc2ccccc2)c(=O)c2nc(CCc3ccccc3)n3nc(-c4ccccc4)cc3c12` are 980 nM and 30000 nM. With `CCC(C)c1nc2c(=O)n(Cc3ccccc3)nc(C)c2c2cc(-c3ccccn3)nn12` (centres undefined), in data set [1], the inhibition was found to be 34.6%. Besides, the IC50 in data set [2] is 39 nM.

Consider `Cc1nn(Cc2ccc([N+](=O)[O-])cc2)c(=O)c2nc(C)n3nc(-c4ccccc4)cc3c12`, for which the inhibition in data set [7] is 65.9%; in data set [1] it was 10.4%.

Take `Cc1nn(Cc2ccccc2)c(=O)c2nc(CCCC(=O)O)n3nc(-c4ccccc4)cc3c12`: the IC50 was 30 nM in data set [2] and 110 nM in data set [6]. Regarding `Cc1nn(Cc2ccccc2)c(=O)c2nc(-c3ccccc3)n3nc(-c4ccccc4)cc3c12`, the IC50 in data set [2] was found to be 81 nM; in data set [6] it was 2800 nM. In the case of `CN1CC(=O)N2[C@H](c3ccc4c(c3)OCO4)c3[nH]c4ccccc4c3C[C@@H]2C1=O`, the half-life in data set [8] is over 17 h.

Consider `Cc1nn(Cc2ccccc2)c(=O)c2nc(-c3ccncc3)n3nc(-c4ccccc4)cc3c12`, for which the inhibition is -4.8% in data set [1] and 69% in data set [5]. In the case of `Cc1cccc(-c2nc3c(=O)n(Cc4ccccc4)nc(C)c3c3cc(-c4ccccc4)nn23)c1`, the inhibition in data set [1] is 11.5%. The compound further registered an IC50 in data set [2] of 75 nM. On the same counts, the results for `Cc1nn(Cc2ccccc2)c(=O)c2nc(Cc3ccncc3)n3nc(-c4ccccc4)cc3c12` are 20.4% and 450 nM. Consider `Cc1nn(Cc2ccc(N)cc2)c(=O)c2nc(C)n3nc(-c4ccccc4)cc3c12`, for which the results for the IC50 in data set [2] and in data set [6] were 1100 nM and 2000 nM, respectively. On to `Cc1nn(Cc2ccccc2)c(=O)c2nc(CC3CCCCC3)n3nc(-c4ccccc4)cc3c12`, for which the results for the inhibition in data set [1] and in data set [5] were 19.2% and 33.6%, respectively. Consider `Cc1nn(Cc2ccccc2)c(=O)c2nc(/C=C/C(=O)O)n3nc(-c4ccccc4)cc3c12`, for which the IC50 in data set [2] was 320 nM; in data set [6], 580 nM. Consider `Cc1nn(Cc2ccccc2)c(=O)c2nc(Cc3ccccc3)n3nc(-c4ccccc4)cc3c12`, for which the inhibition in data set [1] came out at 13.6%; in data set [5], 22.5%. As for `Cc1nn(CC2CCCCC2)c(=O)c2nc(C)n3nc(-c4ccccc4)cc3c12`, the IC50 came to 3100 nM in data set [2] and 11000 nM in data set [6]. In the case of `CCC(C)c1nc2c(=O)n(Cc3cccc(OP(=O)(O)O)c3)nc(C)c2c2cc(-c3ccccc3)nn12` (centres undefined), the inhibition in data set [1] stood at 66.9%. In data set [2], this compound came in with a half-inhibitory concentration (IC50) of 59 nM. In the case of `Cc1nn(Cc2ccccc2)c(=O)c2nc(C)n3nc(C(C)(C)C)cc3c12`, the inhibition in data set [5] is 31%. Take `Cc1nn(Cc2ccccc2)c(=O)c2nc(CCC(=O)O)n3nc(-c4ccccc4)cc3c12`: the figures for the IC50 in data set [2] and in data set [6] were 430 nM and 590 nM, respectively. Turning to `Cc1nn(Cc2ccccc2)c(=O)c2nc(CC3CCCC3)n3nc(-c4ccccc4)cc3c12`, the inhibition in data set [1] was determined as 4.2%; in data set [5], 18.2%. Take `Cc1nn(Cc2ccccc2)c(=O)c2nc(-c3ccccn3)n3nc(-c4ccccc4)cc3c12`: the inhibition in data set [1] is 21.3%. The 50% inhibitory concentration (IC50) in data set [2] worked out at 81 nM.
